From the array DNA melting data of Ke et al. (doi:10.1101/2024.01.08.574731)

Key:
[1] = melting temperature; fluorescence melt of hairpins on a sequencing array, two-state fit, raised by 9.35 °C to match UV melts; details: sodium 0.088 M
Procedure, shortened: (§1)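 In 50 mM Na-HEPES pH 8.0 containing 25 mM NaCl, hairpins from the library on a sequenced MiSeq flow cell were imaged for Cy3 fluorescence at 2.5 °C steps up to 60 °C, with Cy3 and quencher oligos annealed. After normalisation to pre-quench Cy3 and to control constructs, two-state fits with bootstrapping gave melting temperature and folding enthalpy. Four replicates were combined by inverse-variance weighting, and fitted temperatures were shifted up by 9.35 °C to match UV melts.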

[2] = folding enthalpy; higher = less favourable; fluorescence melt of hairpins on a sequencing array, two-state fit; details: sodium 0.088 M
Procedure, shortened: as §1

Sequence	Tm [1]	folding enthalpy [2]
GGATGGTCGAAAGACTCC (((..(((....))))))	32.9 °C	-14.2 kcal/mol
GGATGTCCGAAAGGATCC (((..(((....))))))	32.2 °C	-14.3 kcal/mol
GGATGTCGAAAGACGTCC (((.(((....))).)))	61 °C	-38.8 kcal/mol
GGATGTGGAAACACATCC (((((((....)))))))	64.5 °C	-42.6 kcal/mol
GGATGTGGAAACACGTCC (((.(((....))).)))	53 °C	-55.2 kcal/mol
GGATGTGGAAACGCATTC (.(((.(....).))).)	33.9 °C	-22.9 kcal/mol
GGATTACGAAAGTATTCC (((.(((....))).)))	44 °C	-32.6 kcal/mol
GGATTAGCGAAAGCTTCC (((..(((....))))))	32.7 °C	-11.1 kcal/mol
GGATTAGGAAACTAGTCC (((.(((....))).)))	37.2 °C	-25.2 kcal/mol
GGATTCGAAAGAAATCC ((((((....))).)))	44 °C	-24.1 kcal/mol
GGATTCGAAAGAACTCC ((((((....))).)))	36 °C	-22 kcal/mol
GGATTCGAAAGAACTTCC ((((((....)))..)))	28.4 °C	-8.73 kcal/mol
GGATTCGAAAGAAGTCC ((((((....))).)))	36.7 °C	-17.2 kcal/mol
GGATTGACGAAAGTCTCC (((..(((....))))))	28.4 °C	-13.7 kcal/mol
GGATTGCGAAAGCATTCC (((.(((....))).)))	52.8 °C	-36.2 kcal/mol
GGATTGGGAAACCAGTCC (((.(((....))).)))	46.9 °C	-31.1 kcal/mol
GGATTGTCGAAAGACTCC (((..(((....))))))	30.9 °C	-16 kcal/mol
GGATTTGGAAACAGATCC ((((.((....)).))))	41.5 °C	-30.7 kcal/mol
GGATTTGGAAACGAATCC (((((.(....).)))))	46.1 °C	-34.9 kcal/mol
GGCAAAACGAAAGTTGCC (((..(((....))))))	52.7 °C	-38.6 kcal/mol
GGCAAAGCGAAAGCTGCC (((..(((....))))))	58.5 °C	-31.3 kcal/mol
GGCAAAGGAAACTTTACC ((.((((....)))).))	30.1 °C	-27.4 kcal/mol
GGCAAAGGAAACTTTGCC (((((((....)))))))	62.7 °C	-40.7 kcal/mol

Sequence	Tm [1]	folding enthalpy [2]
GGCAACCCGAAAGGGGCC (((..(((....))))))	55.4 °C	-23.8 kcal/mol
GGCAACCGAAAGGTAGCC (((.(((....))).)))	62.4 °C	-33.6 kcal/mol
GGCAACGAAAGTTCGCC ((((((....))).)))	51.6 °C	-22.9 kcal/mol
GGCAACGAAAGTTCGGCC ((((((....)))..)))	44.4 °C	-25.2 kcal/mol
GGCAACGAAAGTTGCGCC ((((((....)))..)))	59.2 °C	-7.94 kcal/mol
GGCAACGGAAACATTGCC (((((.(....).)))))	45.1 °C	-31.6 kcal/mol
GGCAACGGAAACGTTGTC (.(((((....))))).)	55.9 °C	-39.2 kcal/mol
GGCAACTCGAAAGAGGCC (((..(((....))))))	48.8 °C	-22.7 kcal/mol
GGCAAGGGAAACCCTGCC ((((.((....)).))))	53.2 °C	-38.6 kcal/mol
GGCAAGGGAAACTTTGCC (((((.(....).)))))	50.1 °C	-37.7 kcal/mol
GGCAAGTCGAAAGACGCC (((..(((....))))))	53.1 °C	-18.2 kcal/mol
GGCAATCCGAAAGGAGCC (((..(((....))))))	46.9 °C	-23.4 kcal/mol
GGCAATGAAAATTGCC ((((((....))))))	61.4 °C	-37.5 kcal/mol
GGCAATGGAAACATCGCC (((.(((....))).)))	45.5 °C	-34.7 kcal/mol
GGCAATGGAAACATTGTC (.(((((....))))).)	48.4 °C	-33.5 kcal/mol
GGCAATTCGAAAGAAGCC (((..(((....))))))	37.8 °C	-24.7 kcal/mol
GGCACAACGAAAGTTGCC (((..(((....))))))	44.2 °C	-16.4 kcal/mol
GGCACACCGAAAGGTGCC (((..(((....))))))	52.8 °C	-14.3 kcal/mol
GGCACAGGAAACTGCGCC (((.(((....))).)))	55.8 °C	-50.8 kcal/mol
GGCACATCGAAAGATGCC (((..(((....))))))	42.8 °C	-14.7 kcal/mol
GGCACCGAAAGGTCGGCC ((((((....)))..)))	49.9 °C	-21.8 kcal/mol
GGCACCGAAAGGTCTGCC ((((((....)))..)))	48.4 °C	-22.2 kcal/mol
